Laboratory results as given in ChEMBL document CHEMBL1149480, “Discovery of a novel series of inhibitors of human cytomegalovirus primase” (Bioorg Med Chem Lett, 2006).
Active and inactive are the calls of the source. No cut-off for these calls is given here.

What was measured:
Human betaherpesvirus 5 [1] = experiment: Inhibition of human CMV growth by plaque reduction assay; type: functional
Outline: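 Plaques counted after 10-day incubation of 10^5 cells infected with 1000 pfu of wild-type, clinical-isolate or resistant virus; IC99.9 is the drug amount inhibiting plaque formation by 99.9%.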

HFF [2] = experiment: Cytotoxicity against HFF cells; type: functional, cell-based; conditions: Homo sapiens
Outline: (§1)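 HFF or Jurkat cells were seeded and compound added 3 h later. Alamar blue staining at 0, 24, 48 and 72 h, then a further 3 h incubation, with fluorescence read-out. IC50 is the concentration inhibiting cell growth by 50%.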

[3] = Ratio of antiviral activity against human CMV to rhesus CMV; type: functional, Cercopithecine herpesvirus 8
Murid betaherpesvirus 2 = experiment: Antiviral activity against rat CMV; type: functional, organism-based
[4] = tested on: Human immunodeficiency virus; experiment: Antiviral activity against HIV; type: functional, organism-based
Jurkat = experiment: Cytotoxicity against human Jurkat cells; type: functional, cell-based; outline: as §1
HFF [5] = experiment: Antiviral activity against human CMV by dot blot assay in HFF cells; type: functional, cell-based
Outline: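 Dot blot DNA replication readout. HFF cells were seeded at 2 × 10^4 cells/well and infected with rhCMVLuc, clinical isolates or wild-type virus, then incubated 72 h with drug. Cells were lysed in 0.4 N NaOH, 0.5 M EDTA, applied to membrane by microfiltration and UV-crosslinked. DNA was hybridized to a hCMV-specific 32P probe and detected by phosphorimaging.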

Human betaherpesvirus 6 = experiment: Antiviral activity against HHV6; type: functional, organism-based
Human gammaherpesvirus 4 = experiment: Antiviral activity against EBV; type: functional, organism-based
Murid betaherpesvirus 1 = experiment: Antiviral activity against mouse CMV; type: functional, organism-based
Human betaherpesvirus 5 [6] = experiment: Inhibition of human CMV growth by viral yield assay; type: functional
Outline: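 Viral yield: once CPE appeared, well supernatants were serially diluted 1:2 sixteen times and used to infect fresh HFF cells (10^4/well). Inoculum was removed after 1 h; cells were incubated 5–7 days until CPE. Yield was quantified and IC99.9 taken as the drug concentration giving 99.9% inhibition of replication.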

Human alphaherpesvirus 1 = experiment: Antiviral activity against HSV; type: functional, organism-based
Caviid betaherpesvirus 2 = experiment: Antiviral activity against guinea pig CMV; type: functional, organism-based
HFF [7] = experiment: Antiviral activity against human CMV by luciferase reporter gene assay in HFF cells; type: functional, cell-based
Outline: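 HFF cells (10^4/well) were rested 2 h, then infected with rhCMVLuc at MOI 1 pfu/cell. Inoculum was removed after 1 h and drug added (0.005–5 µM or 0.05–50 µM) for 48 h at 37 °C. Luciferase was read with Mg(OAc)2, 30 mM Tricine pH 7.8 and 200 µM EDTA. IC50 is 50% inhibition of hCMV DNA replication.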

[8] = tested on: DNA primase UL70 (Human cytomegalovirus); experiment: Binding affinity to human CMV UL70 primase by immunoprecipitation assay; conditions: Human betaherpesvirus 5; tested as the 3H-labelled form

Compound | Selectivity ratio [3] | Activity (Murid betaherpesvirus 2) | Activity [4] | Activity (Human betaherpesvirus 6) | Activity (Human gammaherpesvirus 4) | Activity (Murid betaherpesvirus 1) | Activity (Human alphaherpesvirus 1) | Activity (Caviid betaherpesvirus 2) | IC50 (HFF [7]) [nM] | further results
Cc1nc(NC2CCc3ccccc32)nc(-n2ccnc2C)c1[N+](=O)[O-] (stereo not given) | >=10 | inactive | inactive | inactive | inactive | inactive | inactive | inactive |  | IC100 (Human betaherpesvirus 5 [1]): 0.5 µM; IC50 (HFF [2]): > 100000 nM; IC50 (Jurkat): 100000 nM; IC50 (HFF [5]): 53 nM; IC100 (Human betaherpesvirus 5 [6]): 0.1 µM
Cc1nc(N(C)Cc2ccccc2)nc(-n2ccnc2)c1[N+](=O)[O-] | >=10 | inactive | inactive | inactive | inactive | inactive | inactive | inactive | 20 | 
Cc1nc(N2CCC(C)CC2)nc(-n2ccnc2C)c1[N+](=O)[O-] | >=10 | inactive | inactive | inactive | inactive | inactive | inactive | inactive |  | IC50 (HFF [5]): 300 nM
[3H]CC([3H])c1nc(N(C)Cc2ccccc2)nc(-n2ccnc2C)c1[N+](=O)[O-] (stereo not given) | >=10 |  |  |  |  |  |  |  |  | 
Cc1nccn1-c1nc(N(C)Cc2ccccc2)nc2c1S(=O)(=O)CC2 | >=10 | inactive | inactive | inactive | inactive | inactive | inactive | inactive | > 30000 | 
Cc1nc(N(C)Cc2ccccc2)nc(-n2ccnc2C)c1[N+](=O)[O-] | >=10 | inactive | inactive | inactive | inactive | inactive | inactive | inactive | 39 | IC100 (Human betaherpesvirus 5 [1]): 0.5 µM; IC50 (HFF [2]): > 100000 nM; IC50 (Jurkat): 25000 nM; IC50 (HFF [5]): 61 nM; IC100 (Human betaherpesvirus 5 [6]): 0.2 µM
Cc1nc(N(C)Cc2ccccc2)nc(-n2ccnc2C)c1C#N | >=10 | inactive | inactive | inactive | inactive | inactive | inactive | inactive | > 30000 | 
CCCCN(C)c1nc(C)c([N+](=O)[O-])c(-n2ccnc2C)n1 | >=10 | inactive | inactive | inactive | inactive | inactive | inactive | inactive |  | IC50 (HFF [5]): 300 nM
Cc1nccn1-c1nc(N(C)Cc2ccccc2)nc(Cl)c1[N+](=O)[O-] | >=10 | inactive | inactive | inactive | inactive | inactive | inactive | inactive | > 30000 | 
Cc1nccn1-c1nc(N(C)Cc2ccccc2)nc(C(C)C)c1[N+](=O)[O-] | >=10 | inactive | inactive | inactive | inactive | inactive | inactive | inactive | 3000 | 
Cc1cc(-n2ccnc2C)nc(N(C)Cc2ccccc2)n1 | >=10 | inactive | inactive | inactive | inactive | inactive | inactive | inactive | > 30000 | 
CCOc1nc(C)c([N+](=O)[O-])c(-n2ccnc2C)n1 | >=10 | inactive | inactive | inactive | inactive | inactive | inactive | inactive |  | IC50 (HFF [5]): 670 nM
Cc1nc(N(C)Cc2ccccc2)nc(-n2c(C)nc3ccccc32)c1[N+](=O)[O-] | >=10 | inactive | inactive | inactive | inactive | inactive | inactive | inactive | > 30000 | 
Nc1nc2c(ncn2COC(CO)CO)c(=O)[nH]1 [GANCICLOVIR] |  |  |  |  |  |  |  |  |  | IC100 (Human betaherpesvirus 5 [1]): 10 µM; IC50 (HFF [2]): > 100000 nM; IC50 (Jurkat): > 100000 nM; IC100 (Human betaherpesvirus 5 [6]): 5 µM
CCc1nc(N(C)Cc2ccccc2)nc(-n2ccnc2C)c1[N+](=O)[O-] | >=10 | inactive | inactive | inactive | inactive | inactive | inactive | inactive | 170 | Activity (Murid betaherpesvirus 2; tested as the 3H-labelled form): inactive; Activity ([4]; tested as the 3H-labelled form): inactive; Activity (Human betaherpesvirus 6; tested as the 3H-labelled form): inactive; Activity (Human gammaherpesvirus 4; tested as the 3H-labelled form): inactive; Activity [8]: Active; Activity (Murid betaherpesvirus 1; tested as the 3H-labelled form): inactive; Activity (Human alphaherpesvirus 1; tested as the 3H-labelled form): inactive; Activity (Caviid betaherpesvirus 2; tested as the 3H-labelled form): inactive
CCc1nccn1-c1nc(N(C)Cc2ccccc2)nc(C)c1[N+](=O)[O-] | >=10 | inactive | inactive | inactive | inactive | inactive | inactive | inactive | 190 | 
Cc1nc(N(C)c2ccccc2)nc(-n2ccnc2C)c1[N+](=O)[O-] | >=10 | inactive | inactive | inactive | inactive | inactive | inactive | inactive | 550 | IC100 (Human betaherpesvirus 5 [1]): 2.5 µM; IC50 (HFF [2]): 100000 nM; IC50 (Jurkat): 80000 nM; IC50 (HFF [5]): 300 nM; IC100 (Human betaherpesvirus 5 [6]): 2 µM
Nc1ccn(C[C@@H](CO)OCP(=O)(O)O)c(=O)n1.O.O [CIDOFOVIR] |  |  |  |  |  |  |  |  |  | IC100 (Human betaherpesvirus 5 [1]): 2.5 µM; IC50 (HFF [2]): > 100000 nM; IC50 (Jurkat): 100000 nM; IC100 (Human betaherpesvirus 5 [6]): 1 µM
Cc1nccn1-c1nc(N(C)Cc2ccccc2)nc(CCN(C)C)c1[N+](=O)[O-] | >=10 | inactive | inactive | inactive | inactive | inactive | inactive | inactive | 6000 | 
Cc1nc(N(C)Cc2ccccc2)nc(-n2ccnc2-c2ccccc2)c1[N+](=O)[O-] | >=10 | inactive | inactive | inactive | inactive | inactive | inactive | inactive | 5000 | 
Cc1nc(N(C)Cc2ccccc2)nc(-n2ccnc2C(C)C)c1[N+](=O)[O-] | >=10 | inactive | inactive | inactive | inactive | inactive | inactive | inactive | 770 | 
Cc1nc(N(C)Cc2ccccc2)nc(-n2ccnc2C)n1 | >=10 | inactive | inactive | inactive | inactive | inactive | inactive | inactive | > 30000 | 
Cc1cn(-c2nc(N(C)Cc3ccccc3)nc(C)c2[N+](=O)[O-])cn1 | >=10 | inactive | inactive | inactive | inactive | inactive | inactive | inactive | 10000 | 
Cc1nccn1-c1nc(N(C)Cc2ccccc2)ncc1[N+](=O)[O-] | >=10 | inactive | inactive | inactive | inactive | inactive | inactive | inactive | 3000 | 
